Results as given in ChEMBL document CHEMBL4177753, “Structural Modification of Natural Product Ganomycin I Leading to Discovery of a α-Glucosidase and HMG-CoA Reductase Dual Inhibitor Improving Obesity and Metabolic Dysfunction in Vivo” (J Med Chem, 2018).
Calls of active or inactive are those of the source. The calls are words filed in the database; no cut-off is given here.

Tests used:
Mus musculus [1] = assay: Upregulation of Muc-1 mRNA expression in ob/ob mouse ileum at 3 mg/kg administered daily via oral gavage for 31 days by RNA-seq analysis; format: functional, organism-based
Mus musculus [2] = assay: Antiobesity activity in antibiotic-treated ob/ob mouse assessed as reduction in weight gain at 3 mg/kg administered daily via oral gavage for 3 weeks; format: functional, organism-based
Outline: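 Male ob/ob mice given drinking water with ampicillin (1 g/L), vancomycin and other antibiotics for three weeks. Groups of n = 8 were dosed at 3.0 mg/kg/day by mouth in soybean vehicle, alongside non-antibiotic ob/ob groups. Weight gain and food intake recorded.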

Mus musculus [3] = assay: Hypoglycemic activity in ob/ob mouse assessed as decrease in fasting blood glucose levels administered daily via oral gavage for 28 days; format: functional, organism-based
Outline: (§1)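 Male ob/ob mice, n = 10 per group, daily gavage at 0.3, 1.0 or 3.0 mg/kg in soybean vehicle. Fasting and free-diet blood glucose and HbA1c measured.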

Mus musculus [4] = assay: Hypolipidemic activity in ob/ob mouse assessed as decrease in plasma LDL-C levels at 3 mg/kg administered daily via oral gavage for 31 days relative to vehicle-treated control; format: functional; design: scale not given: the % may be the effect or the level left
Mus musculus [5] = assay: Toxicity in C57BL/6J mouse assessed as effect on organ coefficients at 30 mg/kg administered daily via oral gavage for 3 months; format: organism-based; conditions: in vivo
Outline: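 Long-term safety study in C57BL/6J mice, 20 male and 20 female, sorted by gender, blood glucose and body weight into four groups (n = 10 each). Treated groups of each sex got 30.0 mg/kg daily by oral gavage in soybean vehicle. Vehicle groups got an equal volume of soybean. Dosing ran three months, with behavior, survival, body weight, blood glucose, liver function and organ coefficients recorded.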

[6] = Inhibition of rat small intestinal mucosal alpha-glucosidase using p-nitrophenyl-alpha-D-glucopyranoside as substrate by HPLC method
Outline: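 Rat intestinal α-glucosidase; after incubation the product 4-nitrophenol is quantified at once by HPLC (gradient from 20% acetonitrile in water with 0.1‰ TFA to 100% acetonitrile over 10 min). Each concentration run 3 times in parallel; % inhibition from peak areas versus control minus control blank; IC50 from the concentration series.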

Betaproteobacteria = assay: Decrease in Betaproteobacteria levels in cecum of ob/ob mouse at 1 to 3 mg/kg administered daily via oral gavage for 31 days by 16S rRNA gene high-throughput sequencing method; format: functional, organism-based
Outline: (§2)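 Male ob/ob mice dosed daily by gavage at 1.0 or 3.0 mg/kg, compared with vehicle group. DNA extracted from about 150 mg caecum contents. 16S rRNA V3–V4 region amplified and sequenced on Illumina HiSeq PE250. Community compared by NMDS/MRPP; discriminant taxa identified by LEfSe.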

Mus musculus [7] = assay: Upregulation of Il10 mRNA expression in ob/ob mouse ileum at 3 mg/kg administered daily via oral gavage for 31 days by RNA-seq analysis; format: functional, organism-based
[8] = Inhibition of rat small intestinal mucosal alpha-glucosidase using p-nitrophenyl-alpha-D-glucopyranoside as substrate after 40 mins by colorimetric method
Outline: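 Rat small intestinal mucosal α-glucosidase; several compound concentrations, each run three times in parallel; phosphate-buffer control replaces compound, blank replaces enzyme. Absorbance at 405 nm; % inhibition = blank-corrected OD of test versus control; IC50 derived from the concentration gradient.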

Alphaproteobacteria = assay: Decrease in Alphaproteobacteria levels in cecum of ob/ob mouse at 1 to 3 mg/kg administered daily via oral gavage for 31 days by 16S rRNA gene high-throughput sequencing method; format: functional, organism-based; outline: as §2
Mus musculus [9] = assay: Hypolipidemic activity in antibiotic-treated ob/ob mouse assessed as decrease in hepatic free fatty acid levels at 3 mg/kg administered daily via oral gavage for 3 weeks; format: functional, organism-based
Outline: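 Male ob/ob mice pretreated three weeks with ampicillin (1 g/L), vancomycin, neomycin, gentamycin and erythromycin. Groups of n = 8 given 3.0 mg/kg/day orally in soybean vehicle versus vehicle. Plasma and hepatic lipids, fasting glucose, OGTT (glucose 2 g/kg after overnight fast) and HbA1c measured.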

Gammaproteobacteria = assay: Decrease in Gammaproteobacteria levels in cecum of ob/ob mouse at 1 to 3 mg/kg administered daily via oral gavage for 31 days by 16S rRNA gene high-throughput sequencing method; format: functional, organism-based; outline: as §2
Alistipes = assay: Decrease in Alistipes levels in cecum of ob/ob mouse at 3 mg/kg administered daily via oral gavage for 31 days by 16S rRNA gene high-throughput sequencing method; format: functional, organism-based; outline: as §2
[10] = AUC (0 to t) in Sprague-Dawley rat at 2 mg/kg, po; format: ADME, organism-based; conditions: in vivo
Outline: (§3)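 Male Sprague-Dawley rats (n = 6, 0.21–0.23 kg), single oral dose 2.0 mg/kg. Orbital blood sampled 0–16 h into heparinized tubes. Plasma was protein-precipitated with methanol, with internal standard added. Quantified by UPLC-ESI(+)-QTOF-MS in SIM mode on a C18 column with a methanol/0.3% formic acid water gradient. Linear range 0.54–107 ng/ml.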

Neisseria = assay: Decrease in Neisseri levels in cecum of ob/ob mouse at 3 mg/kg administered daily via oral gavage for 31 days by 16S rRNA gene high-throughput sequencing method; format: functional, organism-based; outline: as §2
[11] = AUC (0 to infinity) in Sprague-Dawley rat at 2 mg/kg, po; format: ADME, organism-based; design: dose 2 mg/kg, route oral, time infinity; conditions: in vivo; outline: as §3
Mus musculus [12] = assay: Hypoglycemic activity in C57BL/6J DIO mouse assessed as decrease in blood glucose AUC at 0.3 to 3 mg/kg administered daily via oral gavage for 25 days by OGTT; format: functional, organism-based
Outline: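 Male ob/ob or high-fat-diet C57BL/6J mice dosed daily by gavage at 0.3–3.0 mg/kg. OGTT: glucose 2 g/kg orally after overnight fast. ITT: insulin 0.6 U/kg i.p. after 4 h fast. Glucometer readings at 0, 40, 80 and 120 min; AUC computed from the curves.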

Mus musculus [13] = assay: Antiobesity activity in ob/ob mouse assessed as reduction in LEE index at 3 mg/kg administered daily via oral gavage for 31 days relative to vehicle-treated control; format: functional, organism-based
Outline: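 Male ob/ob mice, n = 10 per group, grouped by blood glucose and body weight. Daily gavage at 0.3, 1.0 or 3.0 mg/kg in soybean vehicle, with soybean vehicle controls and C57BL/6J controls. Body weight, cumulative food intake, LEE index, fat mass and lean mass recorded. Mean ± SEM, one-way ANOVA with Tukey test.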

Mus musculus [14] = assay: In vivo inhibition of alpha-glucosidase activity in ob/ob mouse assessed as reduction of blood glucose AUC at 0.3 to 3 mg/kg administered daily via oral gavage for 32 days by OMTT; format: functional, organism-based
Outline: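 Male ob/ob mice given 0.3–3.0 mg/kg daily by gavage; after overnight fast, sucrose (OSTT) or maltose (OMTT) 4.0 g/kg given orally; blood glucose by glucose meter at 0, 40, 80 and 120 min; AUC calculated from the time course.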

Mus musculus [15] = assay: Hypolipidemic activity in ob/ob mouse assessed as decrease in liver LDL-C levels at 0.3 to 3 mg/kg administered daily via oral gavage for 31 days; format: functional, organism-based
Mus musculus [16] = assay: Hypoglycemic activity in ob/ob mouse assessed as decrease in HbA1c levels administered daily via oral gavage for 31 days; format: functional, organism-based; outline: as §1

CC(C)=CCC/C(C)=C/CCC1=C[C@H](c2ccc(C(C)(C)C)cc2)OC1=O
Activity (Mus musculus [1]): Active | Activity (Mus musculus [2]): Active | Activity (Mus musculus [3]): Dose-dependent effect | Activity (Mus musculus [4]): 51% | Activity (Mus musculus [5]): Non-Toxic | IC50 [6]: 40 nM | Activity (Betaproteobacteria): Active | Activity (Mus musculus [7]): Active | IC50 [8]: 60 nM | Activity (Alphaproteobacteria): Active | Activity (Mus musculus [9]): inactive | Activity (Gammaproteobacteria): Active | Activity (Alistipes): Active | AUC(0-t) [10]: 274 ng·h/mL | Activity (Neisseria): Active | AUC(0-inf) [11]: 280 ng·h/mL | Activity (Mus musculus [12]): Active | Activity (Mus musculus [13]): Active | inhibition (Mus musculus [14]): Active | Activity (Mus musculus [15]): Active | Activity (Mus musculus [16]): Dose-dependent effect
